Dynein transport: dynein cargo transport inhibition. AID 1381. z-score, hits read low. actives 0.47% (n = 220,000). 3617.4 mouse cells, GR-EGFP nuclear translocation imaging; test concentration mostly 20 µM; stimulated with dexamethasone, 1 µM; active compounds read low;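 active = plate z-score of nuclear minus cytoplasmic receptor signal below a set negative limit, without overly bright fluorescence or cell loss, cut at about -3.5 in these data, passing the limit was not always enough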;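 note: z-score of nuclear minus cytoplasmic ring GR-EGFP intensity difference per well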
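Schedule: 48 h induction, then 1 h compound, then 30 min agonist, 37 °C. Buffer or medium: tetracycline-free induction medium containing charcoal-stripped FBS. Reagent: 1.0 µM final dexamethasone stimulus. Evaluation: nuclear versus cytoplasmic GR-EGFP signal, averaged per well. Signal: high-content fluorescence imaging after fixation.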
MDM2 E3 inh: Mdm2 E3 ligase (human) inhibition; Q00987; cell-based MDM2 ubiquitination luciferase reporter, 2 h; 0 = plate control, 100 = twice control, blank-subtracted; signal enhancement, % at 5 µM; actives 0.11% (n = 210,000);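 active = signal enhancement of 30% or more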;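 note: luminescence tracks abundance of the self-degrading MDM2-luciferase fusion protein; higher signal means inhibition of MDM2 E3 ligase activity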
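Assay system: stable mammalian line carrying autodegrading MDM2–luciferase fusion reporter; Input: 2000 cells in each well; Compound dosing: single-point 5 µM; Schedule: 2 h compound exposure at 37 °C; Signal: SteadyLite luciferase luminescence after 15 min room-temperature reagent incubation; Evaluation: % luminescence enhancement versus blank-corrected plate control mean; Benchmarks: plate controls and plate blanks.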
Mdm2-MdmX inh: disrupts the human Mdm2-MdmX interaction | O15151+Q00987 | SaOS-2 split-luciferase Mdm2/MdmX complementation, luminescence | inhibition, % at 8 µM | actives 3% (n = 330,000);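 active = inhibition of at least 50% at 8 µM in the primary screen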
Target sequence (O15151 whole entry, looked up): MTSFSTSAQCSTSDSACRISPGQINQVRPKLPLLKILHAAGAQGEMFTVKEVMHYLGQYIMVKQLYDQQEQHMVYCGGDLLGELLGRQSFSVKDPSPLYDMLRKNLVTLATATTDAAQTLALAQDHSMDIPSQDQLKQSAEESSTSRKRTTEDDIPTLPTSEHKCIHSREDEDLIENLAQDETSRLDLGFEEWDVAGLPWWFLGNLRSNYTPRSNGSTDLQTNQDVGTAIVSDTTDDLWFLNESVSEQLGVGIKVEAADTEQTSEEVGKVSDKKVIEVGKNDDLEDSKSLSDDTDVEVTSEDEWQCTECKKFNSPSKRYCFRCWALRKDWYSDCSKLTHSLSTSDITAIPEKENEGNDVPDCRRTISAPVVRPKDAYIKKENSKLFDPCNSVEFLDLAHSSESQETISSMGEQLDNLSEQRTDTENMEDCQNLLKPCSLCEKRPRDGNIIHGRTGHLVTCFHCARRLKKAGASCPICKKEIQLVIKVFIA
Target sequence (Q00987 whole entry, looked up): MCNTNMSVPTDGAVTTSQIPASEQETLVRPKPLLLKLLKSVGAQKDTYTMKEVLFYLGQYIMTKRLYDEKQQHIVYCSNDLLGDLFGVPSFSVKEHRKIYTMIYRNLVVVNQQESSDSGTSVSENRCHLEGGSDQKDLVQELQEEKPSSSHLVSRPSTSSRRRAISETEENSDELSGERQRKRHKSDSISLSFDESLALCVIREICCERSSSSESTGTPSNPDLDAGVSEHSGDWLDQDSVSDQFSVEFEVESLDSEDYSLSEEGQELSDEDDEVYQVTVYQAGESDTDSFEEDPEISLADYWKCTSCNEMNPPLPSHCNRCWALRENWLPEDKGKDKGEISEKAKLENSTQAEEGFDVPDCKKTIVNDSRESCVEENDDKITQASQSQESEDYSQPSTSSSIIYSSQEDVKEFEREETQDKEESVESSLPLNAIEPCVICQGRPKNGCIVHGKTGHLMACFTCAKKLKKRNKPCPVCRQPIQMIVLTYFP
CHOP UPR activ: apoptotic UPR (CHOP) activation. CHO-CHOP luciferase reporter, luminescence; percent of tunicamycin response over DMSO baseline. activation, % at 10 µM. actives 0.34% (n = 330,000). AID 449763;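 active = at 10 µM dose, activation of 40% or more, normalized to positive control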;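 note: 100% = tunicamycin at 10 µg/mL and 0% = DMSO alone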
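measured by = luciferase luminescence | assay system = CHO-CHOP cells, stable luciferase reporter of PERK-eIF2a-CHOP signalling | amount = 500 reporter cells seeded per well | timing = 6 h compound exposure at 37 °C after overnight seeding | controls = positive tunicamycin 10 µg/mL, negative DMSO alone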
B2AR ag: agonists of human beta-2 adrenergic receptor inducing internalization | P07550 | AID 504454 | response, % (test concentration not listed) | actives 0.43% (n = 340,000) | Am2.2-beta2AR cells, FAP receptor internalization, flow cytometry;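 active = response above a set limit, near 3 SD of response in nonfluorescent compounds, cut at about 42% in these data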
XBP1 UPR activ: activators of adaptive arm of unfolded protein response (XBP1) | activation, % at 20 µM | actives 0.33% (n = 330,000) | CHO-XBP1 luciferase reporter, IRE1-XBP1 UPR activation, luminescence; percent of tunicamycin response, DMSO as zero | AID 463104;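 active = versus positive control, 20 µM dose yields 30% or more activation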;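 note: 100% = tunicamycin at 10 µg/mL and 0% = DMSO only wells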
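Material: CHO cell line with stable XBP1 luciferase reporter; schedule: 16-18 h cell attachment at 37 °C, then 6 h compound exposure; signal: glow luminescence from Steady-Glo reagent; medium: serum-containing F12 medium, 10% FBS; benchmarks: tunicamycin 10 µg/mL and vehicle-only wells; read-out: percent activation relative to tunicamycin reference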
CHOP UPR conf: apoptotic UPR (CHOP) activation, confirmed; actives 64% (n = 1,000); AID 463112; CHO-CHOP cells, CHOP-luciferase reporter luminescence; percent of tunicamycin response, DMSO as zero; shares compounds with CHOP UPR activ; activation, % at 10 µM; in the data active = activation above about 33%;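 note: 0% = DMSO wells and 100% = tunicamycin 10 µg/mL wells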
An asterisk follows results filed as active; x = not tested or not shown. Rows were chosen to be rich in hits. Some 3.7% of all compounds tested hit in one or more screens of this group.

SMILES	Dynein transport	MDM2 E3 inh	Mdm2-MdmX inh	CHOP UPR activ	B2AR ag	XBP1 UPR activ	CHOP UPR conf
O=S(=O)(c1ccc(Br)cc1Cl)N1CCN(CCO)CC1	0.00458	1.6	-29.1	-1.6	-6.5	1.0	x
Nc1nc(C2CCOCC2)cs1	0.99	-10.6	20.3	0.5	1.5	-0.9	x
CCc1nc(N)nc(N)c1-c1ccc(NCCN)c([N+](=O)[O-])c1	x	x	x	x	-2.1	x	x
CCc1cc(C(=O)c2ccc(C)cc2)c(NC(=O)CCl)s1	-3.09	-6.2	47.5	108.0*	15.4	6.2	113.7*
CCOc1ccc(NC(=O)CN(C)C(=O)c2cccc(S(=O)(=O)N3CCN(C)CC3)c2)cc1OCC	x	x	x	x	-2.7	x	x
CCCNS(=O)(=O)c1cc(CN2C(=O)c3cccnc3C2=O)ccc1OC	x	x	22.9	-0.6	4.3	-4.0	x
COc1ccc(NC(=O)/C(C#N)=C\c2ccc(Br)o2)cc1	-0.217	x	-3.8	5.9	-3.5	0.8	x
CN1CCN(C(=O)c2ccc3c(Cl)c4c(nc3c2)CCCC4)CC1	x	x	19.1	0.8	-2.6	-1.9	x
Oc1ccc(Nc2nc(-c3ccc4ccccc4c3)cs2)cc1	-3.25	-47.3	-87.8	62.9*	11.7	16.5	30.1
COc1ccc(N2C(=O)C(Cl)=C(Oc3cccc(OC)c3)C2=O)cc1	-0.129	4.7	23.3	93.9*	5.4	-5.5	31.2
O=C(/C=C/c1ccc(-c2ccccc2)o1)c1ccccc1	-0.592	-2.4	-7.9	92.9*	2.8	15.7	6.7
COc1cc(OC)cc(-c2nc3ccccc3c(=O)n2OC(=O)c2ccc(Br)cc2)c1	0.872	-13.1	13.3	-1.0	16.4	-1.3	x
O=C1CC(c2ccccc2)CC(O)=C1C=Nc1ccc(Cl)cc1 (stereo unspecified)	-0.249	-10.3	-3.9	42.5*	0.8	25.9	29.0
O=C(O)/C=C/C(=O)N1N=C(c2ccco2)CC1c1ccco1 (stereo unspecified)	x	x	6.3	0.5	3.4	1.7	x
S=C1SCN(CC2CC2)CN1CC1CC1	-0.687	-10.1	20.2	81.8*	-1.9	1.0	86.0*
O=C(N/N=C/c1ccncc1)c1cc2ccccc2cc1O	x	x	21.3	5.1	7.6	3.2	x
Cc1ccc(Sc2nc3ccc(C)cn3c(=O)c2/C=N/O)cc1	-1.05	-13.4	47.9	51.6*	-2.9	9.7	-0.4
CC(C)Cc1nc(N2CCN(C(=O)C(C)C)CC2)c(C#N)c2c1CCC2	-0.509	-12.9	17.1	40.2*	7.4	-2.9	0.0
Cc1ccc(Cl)cc1NC(=S)N/N=C/c1cccc2ccccc12	0.76	-0.1	39.6	-0.4	2.0	19.1	x
Cc1cc(SCC(=O)N/N=C/c2ccc(O)c(O)c2)c(C)cc1Br	-0.719	x	22.2	57.4*	9.7	22.6	19.8
CS(=O)(=O)N1CCN(c2ccc(NC(=O)C(c3ccccc3)c3ccccc3)cc2)CC1	-0.0608	-3.5	7.2	-1.1	8.9	-1.1	x
COc1ccc2nc(N/C(N)=N/C(=S)Nc3cccc(C)c3)nc(C)c2c1	x	-3.2	36.7	0.2	16.8	-0.3	x
COc1ccc(Cl)cc1C(=O)O/N=C(\N)c1ccccn1	x	x	38.7	5.1	-0.2	0.0	x
O=C(Nc1nc2c(F)cc(F)cc2s1)c1ccccn1	-0.715	-67.7	25.2	83.3*	13.8	-2.1	186.5*
Cc1ccc(C(=O)/C=C/C(=O)c2ccc(C)cc2)cc1	-3.4	-8.2	43.9	139.1*	28.5	-6.6	369.9*
c1cc2c3c(cccc3c1)NC1(CCCCCC1)N2	-0.564	-2.3	24.4	5.2	12.1	5.9	x
O=C1C(CSCc2ccccc2)NC(=S)N1c1ccccc1 (stereo unspecified)	-0.294	-1.2	-17.4	52.1*	8.6	0.6	34.4*
O=C(NCc1ccc(OC(F)(F)F)cc1)C1CC2Cn3c(nc4ccccc43)C2N1c1ccccc1 (stereo unspecified)	x	x	2.9	1.0	-10.8	0.9	x

Screening results (PubChem BioAssay)
